Calls of active or inactive are those of the source. No cut-off for these calls is given here.
Experiments:
[1] = target: T1, Monoglyceride lipase (Homo sapiens) (UniProt Q99685); assay: Reversible inhibition of human recombinant MAGL pre-incubated for up to 60 mins before MAGL substrate addition and further incubated for 10 mins
T1 sequence (whole entry): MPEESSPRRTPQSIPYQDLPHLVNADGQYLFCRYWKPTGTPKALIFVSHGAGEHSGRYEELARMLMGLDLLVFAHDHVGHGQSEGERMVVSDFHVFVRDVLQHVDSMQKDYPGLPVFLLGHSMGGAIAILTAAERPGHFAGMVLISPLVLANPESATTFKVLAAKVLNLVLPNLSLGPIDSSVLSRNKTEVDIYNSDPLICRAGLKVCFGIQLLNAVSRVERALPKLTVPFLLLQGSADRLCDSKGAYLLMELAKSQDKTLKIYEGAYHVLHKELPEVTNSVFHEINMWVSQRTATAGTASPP
Outline: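 The inhibitor was preincubated with MAGL for 0, 30 or 60 min before substrate was added to start the reaction. IC50 (nM) was determined at each preincubation time, from 3 independent experiments.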

[2] = target: T1, Monoglyceride lipase (Homo sapiens); assay: Reversible inhibition of human recombinant MAGL at 1 uM pre-incubated for 5 mins before MAGL substrate 4-NPA addition followed by 10 fold dilution and measured after 10 mins
Outline: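 Human MAGL was preincubated with 1 μM inhibitor and then diluted 10-fold to a final 0.1 μM. Percent inhibition after dilution was compared with direct 1 μM and 0.1 μM samples to judge reversibility.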

[3] = target: T2, Monoglyceride lipase (Homo sapiens, UniProt Q99685); assay: Inhibition of human recombinant MAGL pre-incubated for 5 mins before MAGL substrate addition and further incubated for 10 mins
T2 sequence (Q99685 whole entry): T1 sequence (whole entry)

[4] = target: T3, Fatty-acid amide hydrolase 1 (Homo sapiens, UniProt O00519); assay: Inhibition of human recombinant FAAH pre-incubated for 5 mins before substrate addition and further incubated for 30 mins by fluorescence assay
T3 sequence (O00519 whole entry): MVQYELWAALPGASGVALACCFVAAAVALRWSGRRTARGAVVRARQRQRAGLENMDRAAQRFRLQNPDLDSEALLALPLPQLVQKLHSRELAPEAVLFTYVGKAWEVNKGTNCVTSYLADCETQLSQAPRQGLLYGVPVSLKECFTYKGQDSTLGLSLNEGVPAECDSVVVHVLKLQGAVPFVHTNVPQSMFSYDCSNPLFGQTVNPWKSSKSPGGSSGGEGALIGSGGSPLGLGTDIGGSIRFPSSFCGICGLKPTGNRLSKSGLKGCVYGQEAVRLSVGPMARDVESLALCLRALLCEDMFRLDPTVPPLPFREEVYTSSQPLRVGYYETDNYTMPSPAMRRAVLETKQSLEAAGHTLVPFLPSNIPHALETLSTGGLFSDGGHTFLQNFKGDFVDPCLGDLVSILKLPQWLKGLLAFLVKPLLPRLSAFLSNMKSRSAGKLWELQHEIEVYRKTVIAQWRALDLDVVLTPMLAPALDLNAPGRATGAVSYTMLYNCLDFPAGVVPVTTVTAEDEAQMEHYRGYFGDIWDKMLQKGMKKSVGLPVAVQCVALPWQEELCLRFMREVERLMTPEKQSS

[5] = target: T4, Fatty-acid amide hydrolase 1 (Homo sapiens) (UniProt O00519); assay: Inhibition of human recombinant FAAH at 100 uM pre-incubated for 5 mins before substrate addition and further incubated for 30 mins by fluorescence assay relative to control
T4 sequence (whole entry): T3 sequence (O00519 whole entry)

[6] = organism: Homo sapiens; assay: Selectivity index, ratio of IC50 for inhibition of human recombinant FAAH to IC50 for inhibition of human recombinant MAGL
[7] = AUC (0 to t) in Sprague-Dawley rat plasma at 10 mg/kg, iv measured over 1 to 300 mins post dose by LC-MS/MS analysis; format: ADME, organism-based; settings: in vivo
[8] = AUC (0 to infinity) in Sprague-Dawley rat plasma at 10 mg/kg, iv measured over 1 to 300 mins post dose by LC-MS/MS analysis; format: ADME, organism-based; design: dose 10 mg/kg, time infinity, route intravenous; settings: in vivo
[9] = Protein binding in rat plasma at 20 to 500 ng/mL by ultracentrifugation assay; format: ADME, cell-free; settings: read-out: PPB (converted)
Outline: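 Binding to rat plasma proteins was measured by ultracentrifugation across 20–500 ng/mL of compound.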

[10] = tested on: Mus musculus; assay: Antidepressant activity in ICR mouse model of reserpine-induced depression assessed as reduction in head touch at 4 to 16 mg/kg, sc for 6 days followed by reserpine injection 2 hrs after last compound dose and measured after 2 hrs; format: functional, organism-based
Outline: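 In mice, depression was induced with reserpine 4 mg/kg, and the compound was given s.c. at 4, 8 or 16 mg/kg. Controls received phosphate buffer alone. Awakening, finger contact, fear, head touch, autonomous movement, straight and eyelid closure were scored. Data are mean ± SD of 3 independent experiments.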

[11] = tested on: Mus musculus; assay: Antidepressant activity in ICR mouse model of reserpine-induced depression assessed as immobility time at 5 mg/kg, ig by forced swim test (reference value: 136.84 +/- 46.69 secs); format: functional
[12] = Tmax in Sprague-Dawley rat brain at 10 mg/kg, ig measured over 5 to 720 mins post dose by LC-MS/MS analysis
[13] = Cmax in Sprague-Dawley rat brain at 10 mg/kg, ig measured over 5 to 720 mins post dose by LC-MS/MS analysis
[14] = AUC (0 to t) in Sprague-Dawley rat brain at 10 mg/kg, ig measured over 5 to 720 mins post dose by LC-MS/MS analysis; settings: in vivo
[15] = target: Cannabinoid receptor 1 (Homo sapiens, UniProt P21554); assay: Inhibition of CB1 receptor (unknown origin) expressed in Flpin-CHO cells at 10 uM incubated for 10 mins by Eu-cAMP tracer based cAMP accumulation assay relative to control
Sequence of Cannabinoid receptor 1 (P21554 whole entry): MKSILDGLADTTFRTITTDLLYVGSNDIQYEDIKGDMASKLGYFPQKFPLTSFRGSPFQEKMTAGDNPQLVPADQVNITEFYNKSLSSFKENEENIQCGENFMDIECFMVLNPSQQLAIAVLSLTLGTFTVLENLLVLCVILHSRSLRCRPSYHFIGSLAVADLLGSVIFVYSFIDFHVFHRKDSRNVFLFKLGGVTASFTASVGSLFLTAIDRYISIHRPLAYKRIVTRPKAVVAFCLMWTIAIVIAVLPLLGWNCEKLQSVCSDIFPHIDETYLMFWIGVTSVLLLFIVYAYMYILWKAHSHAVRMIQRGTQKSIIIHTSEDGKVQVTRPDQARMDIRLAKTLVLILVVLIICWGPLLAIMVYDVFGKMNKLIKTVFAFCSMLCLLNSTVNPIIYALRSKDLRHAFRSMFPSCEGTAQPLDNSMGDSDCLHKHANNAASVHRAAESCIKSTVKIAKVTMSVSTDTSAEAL

O=C(Nc1cccc(Cl)c1)C1CCN(C(=O)c2ccc3ccccc3c2)CC1
inhibition [1]: Active | inhibition [2]: Active | IC50 [3]: 14.7 nM | IC50 [4]: > 100000 nM | inhibition [5]: 41.3% | Ratio IC50 [6]: 6780 | AUCt [7]: 80893 µg·min/L | AUC [8]: 82362.19 µg·min/L | fraction unbound [9]: 0.229 | Activity [10]: Active | Time [11]: 89.38 s | Tmax [12]: 40 min | Cmax [13]: 16.6 ng/mL | AUCt [14]: 3582.71 µg·min/L | inhibition [15]: 29.7%
